These results are taken from ChEMBL document CHEMBL5584326, “Second-generation piperazine derivatives as promising radiation countermeasures” (RSC Med Chem, 2024).

One data set relates to Jurkat. As to the kind of experiment: Cytotoxicity against human Jurkat cells assessed as reduction in cell viability at 100 uM measured after 48 hrs by WST-1 assay. Format: toxicity, cell-based. In a few lines: (§1)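 Cells kept at 37 °C in humidified 5% CO2, adherent lines under 10 passages, suspension lines under 20, exponential phase. Seeded at 1–50 × 10^3 cells per well, settled overnight, then a single 48 h exposure at 100 μM final. WST-1 read at 440 nm. Proliferation given as % of 0.1% DMSO mock control, mean of three independent experiments.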
(In general: Tetrazolium assays rely on reduction of a dye to a coloured formazan, in cell work by metabolically active cells.)

The test system of a further data set is MOLT-4. As to the kind of experiment: Cytotoxicity against human MOLT-4 cells assessed as reduction in cell viability at 100 uM measured after 48 hrs by WST-1 assay. In kind it is toxicity, cell-based. Particulars: molt-4, 48 h. In a few lines: as §1
A further data set relates to A549. Put plainly: Cytotoxicity against human A549 cells assessed as reduction in cell viability at 100 uM measured after 48 hrs by WST-1 assay. In kind it is toxicity, cell-based. The conditions noted are these: a549, 48 h. In a few lines: as §1
For the next data set, the system named is HT-29. As to the kind of experiment: Cytotoxicity against human HT-29 cells assessed as reduction in cell viability at 100 uM measured after 48 hrs by WST-1 assay. In kind it is toxicity, cell-based. The conditions noted are these: ht-29, 48 h. In a few lines:
as §1

Another data set relates to PANC-1. Put plainly: Cytotoxicity against human PANC-1 cells assessed as reduction in cell viability at 100 uM measured after 48 hrs by WST-1 assay. Format: toxicity, cell-based. Particulars: panc-1, 48 h. In outline: as §1
Another data set deals with MCF7. As to the kind of experiment: Cytotoxicity against human MCF7 cells assessed as reduction in cell viability at 100 uM measured after 48 hrs by WST-1 assay. Format: toxicity, cell-based. The conditions noted are these: mcf7, 48 h. In a few lines:
as §1

In another data set the test system is SAOS-2. As to the kind of experiment: Cytotoxicity against human SAOS-2 cells assessed as reduction in cell viability at 100 uM measured after 48 hrs by WST-1 assay. In kind it is toxicity, cell-based. The conditions noted are these: saos-2, 48 h. In a few lines:
as §1

In another data set the test system is MRC5. Put plainly: Cytotoxicity against human MRC5 cells assessed as reduction in cell viability at 100 uM measured after 48 hrs by WST-1 assay. Format: toxicity, cell-based. Particulars: mrc5, 48 h. In a few lines:
as §1

Data set [1] in a line: Cytotoxicity against human PBMC assessed as optimal non-toxic concentration required to show >=90 to 100% cell viability measured after 48 hrs by MTS assay. Format: toxicity, cell-based. Particulars: read-out: Activity. In outline:
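PBMCs from a healthy donor were isolated on Histopaque-1077 and cultured in RPMI 1640 with 20% inactivated FBS. About 5×10^4 cells per well were exposed 48 h at 37 °C, 5% CO2 to 10–1000 μM. MTS was added 4 h before reading at 490 nm, blank subtracted, untreated control set to 100%. Concentration taken as viability ≥90% and not below control (P 0.05), mean of ≥3 measurements.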

The test system of a further data set is Blood. Put plainly: Radioprotective activity against 3 Gy gamma radiation-induced DNA damage in human whole blood assessed as reduction in number of dicentric chromosomes per cell by measuring radioprotection factor at 1000 uM preincubated for 1 hr followed by 3 Gy gamma irradiation and measured after 48 hrs by giemsa staining based microscopic analysis relative to control. Format: functional. The conditions noted are these: time 49 hrs. In a few lines: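 Heparinized whole blood from healthy male donors, 60 min compound pre-exposure, then single 3 Gy 60Co gamma dose at 0.6 Gy/min. After 30 min at 37 °C, cultured in RPMI 1640 with 20% FBS and 2% PHA. Colcemid 0.25 μg/ml added at 48 h, harvest at 50 h, KCl hypotonic, methanol:acetic acid fixation, 5% Giemsa. Automated metaphase scoring. RF = […].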

Data set [2] can be described thus: Cytotoxicity against human PBMC assessed as reduction in cell viability at 20 uM measured after 48 hrs by MTS assay. In kind it is toxicity, cell-based. In outline:
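PBMCs isolated from whole blood of a healthy donor by Histopaque-1077 density centrifugation, cultured in RPMI 1640 GlutaMAX with 20% inactivated FBS and penicillin/streptomycin. About 5×10^4 cells/well exposed to 10–1000 μM for 48 h at 37 °C, 5% CO2. MTS added 4 h before reading absorbance at 490 nm, cell-free medium blank subtracted. Untreated control set as 100%; mean of ≥3 independent measurements.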

Molecules are shown by their SMILES.

Take `COc1cc([N+](=O)[O-])ccc1OCC(O)CN1CCN(CCO)CC1` (stereo not drawn): the Activity entry in the data set on Jurkat, in the data set on MOLT-4, in the data set with A549, with HT-29, in the data set on PANC-1 and in the data set with MCF7 was “Non-Toxic” each time. For the same compound, the Activity entry with SAOS-2 and with MRC5 was “Non-Toxic” throughout. The MNTC at 48 h in data set [1] worked out at 500 µM.
In the case of `OCCN1CCN(CC(O)COc2ccc(Oc3ccc(F)cc3)cc2)CC1` (stereo not drawn), the Activity result with Jurkat, in the data set on MOLT-4, in the data set on A549, with HT-29, with PANC-1 and with MCF7 was “Toxic” in each case. In addition, the Activity entry with SAOS-2 and in the data set with MRC5 was “Toxic” throughout.
As to `COc1ccc(OCC(O)CN2CCN(CCO)CC2)c([N+](=O)[O-])c1` (stereo not drawn), the Activity result in the data set on Jurkat, in the data set with MOLT-4, with A549, with HT-29, in the data set with PANC-1 and in the data set with MCF7 was “Non-Toxic” each time. For the same compound, the Activity result in the data set with SAOS-2 and in the data set with MRC5 was “Non-Toxic” in each case. Besides, the MNTC at 48 h in data set [1] is 500 µM.
For `O=[N+]([O-])c1cc(OCC(O)CN2CCN(CCO)CC2)ccc1Cl` (stereo not drawn), the Activity entry in the data set with Jurkat, in the data set with MOLT-4, in the data set on A549, in the data set on HT-29, in the data set with PANC-1 and in the data set with MCF7 was “Non-Toxic” in each case. The Activity result in the data set with SAOS-2 and in the data set on MRC5 was “Non-Toxic” in each case. Further, in data set [1], the MNTC at 48 h turned out to be 200 µM.
As to `OCCN1CCN(CC(O)COc2cccc(Cl)c2)CC1` (stereo not drawn), the Activity result in the data set with Jurkat, with MOLT-4, in the data set with A549, with HT-29, in the data set with PANC-1 and in the data set with MCF7 was “Non-Toxic” throughout. The Activity entry with SAOS-2 and in the data set with MRC5 was “Non-Toxic” throughout. Further, the MNTC at 48 h in data set [1] was found to be 500 µM.
As for `OCCN1CCN(CC(O)COc2ccc(F)cc2)CC1` (stereo not drawn), the Activity result in the data set with Jurkat, in the data set on MOLT-4, in the data set with A549, with HT-29, in the data set on PANC-1 and in the data set with MCF7 was “Non-Toxic” each time. In addition, the Activity result in the data set on SAOS-2 and in the data set on MRC5 was “Non-Toxic” in each case. In data set [1], the MNTC at 48 h came out at 1000 µM. For the same compound, in the data set with Blood, the PI was 1.53.
On to `O=[N+]([O-])c1ccc(OCC(O)CN2CCN(CCO)CC2)c(F)c1` (stereo not drawn), for which the Activity result with Jurkat, in the data set on MOLT-4, with A549, in the data set on HT-29, in the data set with PANC-1 and with MCF7 was “Non-Toxic” each time. In addition, the Activity result with SAOS-2 and in the data set with MRC5 was “Non-Toxic” in each case. Further, in data set [1], the MNTC at 48 h worked out at 500 µM.
Consider `OCCN1CCN(CC(O)COc2cc(Cl)c(Cl)cc2Cl)CC1` (stereo not drawn), for which the Activity result in the data set with Jurkat, in the data set on MOLT-4, in the data set with A549, in the data set on HT-29, in the data set on PANC-1 and with MCF7 was “Toxic” each time. Moreover, the Activity entry in the data set with SAOS-2 and in the data set on MRC5 was “Toxic” each time.
Consider `NCCCNCCSP(=O)(O)O` [AMIFOSTINE], for which, in data set [2], the Activity entry is recorded as “Toxic”. In data set [1], the MNTC at 48 h was 10 µM.
